≈ marks a conversion by molar mass, not a printed value. Calls of active or inactive are those of the source. The rule behind the calls is not given here. Starred links: 1 amine or outer side, 2 acyl side, 3 side chain; linkers in the order of their positions; H or OH if unused. Positions of bridges follow the written chain, without caps; N, C: chain ends. Non-standard residues stand in square brackets, D forms with d. Residues, ends and D or L forms follow the SMILES beside them. X1 = CC[C@H](CCC[C@@H](O)[C@@H](C)C(=O)O[C@H](C)[C@@H](C)C/C=C(C)/C(=C\C(=O)[*:1])OC)O[*:2]; X2 = CC[C@H](CCC[C@@H](O)[C@@H](C)C(=O)O[C@H](C)[C@@H](C)C/C=C(\C)C(=O)CC(=O)[*:1])O[*:2]; NMeI = CC[C@H](C)[C@H](NC)C(=O)O; NMeV = CN[C@H](C(=O)O)C(C)C; NMeS = CN[C@@H](CO)C(=O)O
How the values were obtained:
[1] = Inhibition of microtubule assembly
MC-38 = assay: Cytotoxicity against mouse C38 cells at 1.8 mg/kg by in vivo assay; type: functional, organism-based; design: dose 1.8 mg/kg
Summary of the method: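 In vivo mouse model bearing the murine colon adenocarcinoma C38, with compound dosed at 1.8 mg/kg or lower.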

Mus musculus = species on record: Mus musculus; assay: Toxicity in mouse; type: organism-based; conditions: in vivo
[2] = Inhibition of microfilament assembly
[3] = molecular target: T1, DNA topoisomerase 1 (Homo sapiens) (UniProt P11387); assay: Inhibition of topoisomerase 1
T1 sequence (whole entry): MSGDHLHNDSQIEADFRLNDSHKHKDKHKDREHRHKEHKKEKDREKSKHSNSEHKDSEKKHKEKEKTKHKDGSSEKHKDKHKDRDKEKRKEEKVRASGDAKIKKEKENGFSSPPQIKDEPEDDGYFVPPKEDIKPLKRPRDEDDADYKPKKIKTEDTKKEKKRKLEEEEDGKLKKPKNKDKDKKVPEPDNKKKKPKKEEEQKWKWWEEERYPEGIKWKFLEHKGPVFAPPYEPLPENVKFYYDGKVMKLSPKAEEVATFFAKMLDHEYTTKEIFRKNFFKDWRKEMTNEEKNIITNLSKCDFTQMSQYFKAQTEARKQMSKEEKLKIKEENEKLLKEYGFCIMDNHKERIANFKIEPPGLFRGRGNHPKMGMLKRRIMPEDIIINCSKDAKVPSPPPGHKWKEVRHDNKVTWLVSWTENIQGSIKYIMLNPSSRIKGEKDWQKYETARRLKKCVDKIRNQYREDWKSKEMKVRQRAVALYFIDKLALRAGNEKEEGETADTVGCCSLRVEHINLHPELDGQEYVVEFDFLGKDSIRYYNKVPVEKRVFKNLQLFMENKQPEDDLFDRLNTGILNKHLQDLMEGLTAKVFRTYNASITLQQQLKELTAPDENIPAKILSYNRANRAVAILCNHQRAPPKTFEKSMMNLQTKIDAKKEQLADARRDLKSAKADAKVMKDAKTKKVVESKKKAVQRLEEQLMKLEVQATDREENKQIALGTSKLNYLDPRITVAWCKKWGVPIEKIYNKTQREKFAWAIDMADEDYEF

LoVo = assay: Cytotoxicity against human LoVo cells; type: functional, cell-based
KB = assay: Cytotoxicity against human KB cells; type: functional, cell-based

SMILES | Activity [1] | Activity (MC-38) | LD100 (Mus musculus) [mg/kg] | Activity [2] | Activity [3] | IC50 (LoVo) [µg/mL] | IC50 (KB) [µg/mL]
CC[C@@H]1CCC[C@@H](O)[C@@H](C)C(=O)O[C@H](C)[C@@H](C)C/C=C(C)/C(OC)=C\C(=O)N(C)[C@@H]([C@@H](C)CC)C(=O)N(C)[C@@H](C(C)C)C(=O)N(C)[C@@H](COC)C(=O)N2CCC[C@H]2C(=O)N(C)[C@@H](C(C)C)C(=O)N2CCC[C@H]2C(=O)O1 [LYNGBYASTATIN 2] ([NMeI][NMeV][NMeS](Me)P[NMeV]P; linker N-C via X1) | inactive | inactive | 3 | inactive | inactive | 0.014 (≈ 0.0132 µM) | 0.02 (≈ 0.0189 µM)
CC[C@@H]1CCC[C@@H](O)[C@@H](C)C(=O)O[C@H](C)[C@@H](C)C/C=C(\C)C(=O)CC(=O)N(C)[C@@H]([C@@H](C)CC)C(=O)N(C)[C@@H](C(C)C)C(=O)N(C)[C@@H](COC)C(=O)N2CCC[C@H]2C(=O)N(C)[C@@H](C(C)C)C(=O)N2CCC[C@H]2C(=O)O1 [NORLYNGBYASTATIN 2] ([NMeI][NMeV][NMeS](Me)P[NMeV]P; linker N-C via X2) | inactive |  |  | inactive | inactive | 0.475 (≈ 0.454 µM) | 0.93 (≈ 0.89 µM)

— ChEMBL document CHEMBL1142554, “Lyngbyastatin 2 and norlyngbyastatin 2, analogues of dolastatin G and nordolastatin G from the marine cyanobacterium Lyngbya majuscula” (J Nat Prod, 1999)
